Measurements: ChEMBL document CHEMBL4346701, “Synthesis and biological evaluation of tryptophan-derived rhodanine derivatives as PTP1B inhibitors and anti-bacterial agents” (Eur J Med Chem, 2019)
≈ marks a conversion by molar mass, not a printed value.

Tests used:
[1] = tested on: Staphylococcus aureus; assay: Antibacterial activity against Staphylococcus aureus KCTC503 assessed as reduction in bacterial cell growth incubated for 24 hrs by ELISA; assay type: functional; settings: KCTC503, 24 h
Method in brief: (§1)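 MICs determined by serial dilution in 96-well microtiter plates. The strain panel included Gram-positive S. aureus strains and multidrug-resistant clinical isolates. Gatifloxacin, moxifloxacin, norfloxacin and oxacillin served as antibacterial positive controls.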

[2] = tested on: Staphylococcus aureus; assay: Antibacterial activity against Methicillin-resistant Staphylococcus aureus CCARM 3167 assessed as reduction in bacterial cell growth incubated for 24 hrs by ELISA; assay type: functional; settings: CCARM 3167, 24 h; method in brief: as §1
[3] = tested on: Streptococcus mutans; assay: Antibacterial activity against Streptococcus mutans KCTC3289 assessed as reduction in bacterial cell growth incubated for 24 hrs by ELISA; assay type: functional; settings: KCTC3289, 24 h
Method in brief: (§2)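 MIC determined by serial dilution in 96-well microtiter plates. Strains used were E. coli 1924 and P. aeruginosa 2742 (Gram-negative), S. mutans 3289 (Gram-positive) and the fungus C. albicans 7535. Gatifloxacin, moxifloxacin, norfloxacin and oxacillin served as antibacterial reference agents, and fluconazole as the antifungal reference.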

[4] = molecular target: T1, Tyrosine-protein phosphatase non-receptor type 1 (Homo sapiens, UniProt P18031); assay: Inhibition of human recombinant GST-tagged PTP1B expressed in Escherichia coli BL21 (DE3) using pNPP as substrate measured for 2 mins by colorimetric analysis
T1 sequence (P18031 whole entry): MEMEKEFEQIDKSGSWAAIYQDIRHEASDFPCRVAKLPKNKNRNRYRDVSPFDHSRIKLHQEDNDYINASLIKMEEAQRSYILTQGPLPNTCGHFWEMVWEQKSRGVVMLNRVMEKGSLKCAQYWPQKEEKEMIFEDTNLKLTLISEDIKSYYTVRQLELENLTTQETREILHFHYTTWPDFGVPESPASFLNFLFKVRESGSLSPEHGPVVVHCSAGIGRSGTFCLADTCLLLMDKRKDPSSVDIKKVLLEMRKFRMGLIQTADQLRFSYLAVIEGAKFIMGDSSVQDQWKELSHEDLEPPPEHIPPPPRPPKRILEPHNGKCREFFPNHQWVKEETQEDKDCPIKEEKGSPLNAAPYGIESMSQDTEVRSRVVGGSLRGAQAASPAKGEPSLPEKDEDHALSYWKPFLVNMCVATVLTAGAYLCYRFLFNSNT

[5] = tested on: Pseudomonas aeruginosa; assay: Antibacterial activity against Pseudomonas aeruginosa 2742 assessed as reduction in bacterial cell growth incubated for 24 hrs by ELISA; assay type: functional; settings: Pseudomonas aeruginosa, 2742, 24 h; method in brief: as §2
[6] = tested on: Staphylococcus aureus; assay: Antibacterial activity against Methicillin-resistant Staphylococcus aureus CCARM 3506 assessed as reduction in bacterial cell growth incubated for 24 hrs by ELISA; assay type: functional; settings: CCARM 3506, 24 h; method in brief: as §1
[7] = tested on: Staphylococcus aureus; assay: Antibacterial activity against Quinolone-resistant Staphylococcus aureus CCARM 3505 assessed as reduction in bacterial cell growth incubated for 24 hrs by ELISA; assay type: functional; settings: CCARM 3505, 24 h; method in brief: as §1
[8] = tested on: Staphylococcus aureus; assay: Antibacterial activity against Quinolone-resistant Staphylococcus aureus CCARM 3519 assessed as reduction in bacterial cell growth incubated for 24 hrs by ELISA; assay type: functional; settings: CCARM 3519, 24 h; method in brief: as §1
[9] = tested on: Staphylococcus aureus; assay: Antibacterial activity against Staphylococcus aureus KCTC209 assessed as reduction in bacterial cell growth incubated for 24 hrs by ELISA; assay type: functional; settings: KCTC209, 24 h; method in brief: as §1
[10] = tested on: Escherichia coli; assay: Antibacterial activity against Escherichia coli 1924 assessed as reduction in bacterial cell growth incubated for 24 hrs by ELISA; assay type: functional; settings: Escherichia coli, 1924, 24 h; method in brief: as §2
[11] = tested on: Candida albicans; assay: Antifungal activity against Candida albicans 7535 assessed as reduction in bacterial cell growth incubated for 24 hrs by ELISA; assay type: functional; settings: Candida albicans, 7535, 24 h; method in brief: as §2
[12] = tested on: Staphylococcus aureus; assay: Antibacterial activity against Staphylococcus aureus RN4220 assessed as reduction in bacterial cell growth incubated for 24 hrs by ELISA; assay type: functional; settings: RN4220, 24 h; method in brief: as §1

Compound | MIC [1] | MIC [2] | MIC [3] | IC50 [4] | MIC [5] | MIC [6] | MIC [7] | MIC [8] | MIC [9] | MIC [10] | MIC [11] | MIC [12]
COc1cc(/C=C2\SC(=S)N(C(Cc3c[nH]c4ccccc34)C(=O)O)C2=O)ccc1OCc1ccc(C)cc1 (stereo unspecified) | 4 µg/mL (≈ 7.16 µM) | 4 µg/mL (≈ 7.16 µM) | 2 µg/mL (≈ 3.58 µM) | 3600 nM | > 64 µg/mL | 2 µg/mL (≈ 3.58 µM) | 2 µg/mL (≈ 3.58 µM) | 8 µg/mL (≈ 14.3 µM) | 2 µg/mL (≈ 3.58 µM) | 2 µg/mL (≈ 3.58 µM) | > 64 µg/mL | 2 µg/mL (≈ 3.58 µM)
COc1cc(/C=C2\SC(=S)N(C(Cc3c[nH]c4ccccc34)C(=O)O)C2=O)ccc1OCc1ccccc1 (stereo unspecified) | 8 µg/mL (≈ 14.7 µM) | 8 µg/mL (≈ 14.7 µM) | 8 µg/mL (≈ 14.7 µM) | 5770 nM | > 64 µg/mL | 8 µg/mL (≈ 14.7 µM) | 8 µg/mL (≈ 14.7 µM) | 16 µg/mL (≈ 29.4 µM) | 8 µg/mL (≈ 14.7 µM) | 16 µg/mL (≈ 29.4 µM) | > 64 µg/mL | 8 µg/mL (≈ 14.7 µM)
O=C(O)C(Cc1c[nH]c2ccccc12)N1C(=O)/C(=C/c2cccc(OCc3ccc(Cl)cc3Cl)c2)SC1=S (stereo unspecified) | 8 µg/mL (≈ 13.7 µM) | 8 µg/mL (≈ 13.7 µM) | 4 µg/mL (≈ 6.85 µM) | 1700 nM | > 64 µg/mL | 8 µg/mL (≈ 13.7 µM) | 4 µg/mL (≈ 6.85 µM) | 4 µg/mL (≈ 6.85 µM) | 4 µg/mL (≈ 6.85 µM) | 8 µg/mL (≈ 13.7 µM) | > 64 µg/mL | 4 µg/mL (≈ 6.85 µM)
O=C(O)C(Cc1c[nH]c2ccccc12)N1C(=O)/C(=C/c2ccc(OCc3ccc(Cl)cc3)cc2)SC1=S (stereo unspecified) | 4 µg/mL (≈ 7.29 µM) | 4 µg/mL (≈ 7.29 µM) | 2 µg/mL (≈ 3.64 µM) | 2440 nM | > 64 µg/mL | 4 µg/mL (≈ 7.29 µM) | 4 µg/mL (≈ 7.29 µM) | 4 µg/mL (≈ 7.29 µM) | 4 µg/mL (≈ 7.29 µM) | 4 µg/mL (≈ 7.29 µM) | > 64 µg/mL | 2 µg/mL (≈ 3.64 µM)
COc1c(N2CCNC(C)C2)c(F)cc2c(=O)c(C(=O)O)cn(C3CC3)c12 (stereo unspecified) [GATIFLOXACIN] | 4 µg/mL (≈ 10.7 µM) | 2 µg/mL (≈ 5.33 µM) | 0.25 µg/mL (≈ 0.666 µM) |  | 1 µg/mL (≈ 2.66 µM) | 2 µg/mL (≈ 5.33 µM) | 8 µg/mL (≈ 21.3 µM) | 4 µg/mL (≈ 10.7 µM) | 2 µg/mL (≈ 5.33 µM) | 2 µg/mL (≈ 5.33 µM) |  | 0.25 µg/mL (≈ 0.666 µM)
O=C(O)C(Cc1c[nH]c2ccccc12)N1C(=O)/C(=C/c2ccc3cc(OCc4cccc(Cl)c4)ccc3c2)SC1=S (stereo unspecified) |  | 2 µg/mL (≈ 3.34 µM) | 2 µg/mL (≈ 3.34 µM) | 720 nM | > 64 µg/mL | 4 µg/mL (≈ 6.68 µM) | 8 µg/mL (≈ 13.4 µM) | 8 µg/mL (≈ 13.4 µM) |  | 2 µg/mL (≈ 3.34 µM) | > 64 µg/mL | 4 µg/mL (≈ 6.68 µM)
COc1ccc(COc2ccc3cc(/C=C4\SC(=S)N(C(Cc5c[nH]c6ccccc56)C(=O)O)C4=O)ccc3c2)cc1 (stereo unspecified) |  | 8 µg/mL (≈ 13.5 µM) | 8 µg/mL (≈ 13.5 µM) | 1450 nM | > 64 µg/mL | 8 µg/mL (≈ 13.5 µM) | 8 µg/mL (≈ 13.5 µM) | 8 µg/mL (≈ 13.5 µM) |  | 16 µg/mL (≈ 26.9 µM) | > 64 µg/mL | 8 µg/mL (≈ 13.5 µM)
O=C(O)CN1C(=O)/C(=C/c2ccc3cc(OCc4ccc(F)cc4)ccc3c2)SC1=S | 4 µg/mL (≈ 8.82 µM) | 4 µg/mL (≈ 8.82 µM) |  |  | > 64 µg/mL | 2 µg/mL (≈ 4.41 µM) | 4 µg/mL (≈ 8.82 µM) | 4 µg/mL (≈ 8.82 µM) |  | > 64 µg/mL | > 64 µg/mL | 4 µg/mL (≈ 8.82 µM)
O=C(O)C(Cc1c[nH]c2ccccc12)N1C(=O)/C(=C/c2ccc(OCc3ccc(Cl)cc3Cl)cc2)SC1=S (stereo unspecified) | 8 µg/mL (≈ 13.7 µM) | 8 µg/mL (≈ 13.7 µM) | 8 µg/mL (≈ 13.7 µM) | 3380 nM | > 64 µg/mL | 8 µg/mL (≈ 13.7 µM) | 8 µg/mL (≈ 13.7 µM) | 16 µg/mL (≈ 27.4 µM) | 4 µg/mL (≈ 6.85 µM) | 8 µg/mL (≈ 13.7 µM) | > 64 µg/mL | 4 µg/mL (≈ 6.85 µM)
Cc1ccc(COc2ccc(/C=C3\SC(=S)N(C(Cc4c[nH]c5ccccc45)C(=O)O)C3=O)cc2)cc1 (stereo unspecified) | 8 µg/mL (≈ 15.1 µM) | 8 µg/mL (≈ 15.1 µM) | 4 µg/mL (≈ 7.57 µM) | 5930 nM | > 64 µg/mL | 8 µg/mL (≈ 15.1 µM) | 8 µg/mL (≈ 15.1 µM) | 16 µg/mL (≈ 30.3 µM) | 4 µg/mL (≈ 7.57 µM) | 8 µg/mL (≈ 15.1 µM) | > 64 µg/mL | 4 µg/mL (≈ 7.57 µM)
COc1c(N2C[C@@H]3CCCN[C@@H]3C2)c(F)cc2c(=O)c(C(=O)O)cn(C3CC3)c12 [MOXIFLOXACIN] | 2 µg/mL (≈ 4.98 µM) |  | 0.25 µg/mL (≈ 0.623 µM) |  |  |  |  | 4 µg/mL (≈ 9.96 µM) |  |  | 0.5 µg/mL (≈ 1.25 µM) | 0.25 µg/mL (≈ 0.623 µM)
